Data on four compounds can be found in ChEMBL document CHEMBL1154958, “Novel molecular hybrids of cinnamic acids and guanylhydrazones as potential antitubercular agents” (Bioorg Med Chem Lett, 2010).

≈ marks a conversion by molar mass, not a printed value.

The test system of data set [1] is Mycobacterium tuberculosis. In words: Antituberculosis activity against Mycobacterium tuberculosis H37Rv after 7 days by resazurin microtiter assay. The class given is functional. The note with it: 168 h. An outline of the steps: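 H37Rv suspension seeded at 10⁵ cells/well in Middlebrook 7H9 broth. Compounds were serially diluted on the plate, and controls got matching DMSO. Plates were incubated at 37 °C for 7 days, then fresh 0.02% resazurin was added and plates incubated a further 48 h. MIC was the lowest concentration giving complete inhibition, read visually by colour.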
Background: The colour change of resazurin is a common sign of viable cells or microbes.

Data set [2] can be described thus: Cytotoxicity against african green monkey Vero C1008 cells assessed as cell viability at 62.5 ug/ml after 72 hrs by MTT assay. The class given is cell-based. The note with it: chlorocebus sabaeus, read-out: Activity. In general terms: Tetrazolium dyes change colour on reduction, which living cells bring about.
Data set [3] can be described thus: Cytotoxicity against african green monkey Vero C1008 cells after 72 hrs by MTT assay. The class given is cell-based. The conditions noted are these: chlorocebus sabaeus.
Data set [4] is described as follows: Cytotoxicity against african green monkey Vero C1008 cells assessed as cell viability at 2000 ug/ml after 72 hrs by MTT assay. The class given is cell-based. The note with it: chlorocebus sabaeus, read-out: Activity.
Data set [5] can be described thus: Cytotoxicity against african green monkey Vero C1008 cells assessed as cell viability at 31.25 ug/ml after 72 hrs by MTT assay. The data set is classed as cell-based. The conditions noted are these: chlorocebus sabaeus, read-out: Activity.
Data set [6] in a line: Cytotoxicity against african green monkey Vero C1008 cells assessed as cell viability at 1000 ug/ml after 72 hrs by MTT assay. The class given is cell-based. The note with it: chlorocebus sabaeus, read-out: Activity.
A short description of data set [7]: Cytotoxicity against african green monkey Vero C1008 cells assessed as cell viability at 125 ug/ml after 72 hrs by MTT assay. The class given is cell-based. The note with it: chlorocebus sabaeus, read-out: Activity.

One may read the MIC as the least concentration at which growth counts as inhibited. Consider `O=C(/C=C/c1ccccc1)Oc1ccccc1` [PHENYL CINNAMATE], for which, in data set [1], the MIC came to 502 µM (≈ 113 µg/mL).
For orientation: CC50 means the concentration that lowers cell viability or growth by half. Turning to `NNC(=O)c1ccncc1` [ISONIAZID], the viability at 72 h, 62.5 ug/ml in data set [2] was 98.5%. In data set [3], this compound yielded a CC50 at 72 h of 5.83 mM. The same compound returned an MIC in data set [1] of 1.8 µM (≈ 0.247 µg/mL). Further, the viability at 72 h, 2000 ug/ml in data set [4] amounted to 23.1%. In addition, in data set [5], the viability at 72 h, 31.25 ug/ml was determined as 99.3%. Besides, the viability at 72 h, 1000 ug/ml in data set [6] came to 31.7%. For the same compound, the viability at 72 h, 125 ug/ml in data set [7] is 95.5%.
In turn, `O=C(O)/C=C/c1ccccc1` [CINNAMIC ACID] gave an MIC in data set [1] of 675 µM (≈ 100 µg/mL).
Same read-out and setting: to `N=C(N)N/N=C/c1ccc(O)cc1` belongs 1120 µM (≈ 200 µg/mL).
